# Screening data: PubChem, several laboratories
# PTK2B oligo ant: blocks oligomerization of human Pyk2 in cells; actives 0.83% (n = 99,000); Q14289; Q293 cells, Pyk2 FERM NanoBiT luminescence; stronger effect = lower value; z-score (the deposit names both 25 µM and 10 µM);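 active = Z-score of -3 or lower, scaled per plate to the spread of control and sample wells; inactive = z-score above -3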;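 note: negative z-score means lost luminescence so less FERM oligomerization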
# Lung fibro prol: blocks proliferation of human lung fibroblasts. LL 47 human lung fibroblast viability, ATP luminescence; stronger effect = lower value. viability, % at 10 µM. actives 1.1% (n = 85,000). AID 719;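 active = viability at or below 50% in the single dose screen; inactive = viability above 50%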;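 note: compound exposure lasted 72 h before the ATP readout; 100% = median luminescence of untreated cell-only wells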
#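 Test system: LL 47 human lung fibroblasts / Incubation: 72 h compound exposure at 37 °C after overnight plating / Technique: luminescent ATP detection, CellTiter-Glo / Compound dosing: 0.1% DMSO in all compound wells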
# Jurkat viability: cytotoxic compounds reducing Jurkat cell viability; Jurkat E6.1 viability, ATP luminescence, 48 h; inhibition, % at 4 µM; actives 1.2% (n = 56,000); AID 463;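 active = inhibition above the mean inhibition of all tested compounds plus 3 SD, cut at about 28% in these data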
# cytoskel mod: alters cytoskeleton assembly in HUVEC cells; inhibition, % at 2 µM; HUVEC TNFa F-actin phalloidin imaging, high content; actives 0.18% (n = 91,000); AID 836;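 active = inhibition above the batch mean plus 3 SD and confirmed as a hit by visual image inspection, cut at about 30% in these data, passing the limit was not always enough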
# H69AR inhibit: growth inhibitors of human H69AR lung tumor cells. viability, % at 10 µM. actives 6% (n = 85,000). AID 598. H69AR lung tumor viability, ATP luminescence, 72 h; stronger effect = lower value;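 active = viability at or below 40%; inactive = viability above 40%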;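 note: multidrug resistant small cell line overexpressing MRP-1 efflux transporter; 100% = mean luminescence of untreated control wells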
# HUVEC prolif 384: human endothelial cell proliferation inhibition. viability, % at 10 µM (by protocol). HUVEC proliferation, CellTiter-Glo luminescence, 72 h; stronger effect = lower value. actives 1.1% (n = 86,000);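 active = viability at or below 30%; inactive = viability above 30%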;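 note: 100% = median luminescence of DMSO-only cell control wells on each plate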
# * marks the source's active call; other numbers are inactive results; nt = no result shown. In the library only some 6% were active in any assay of this set; here they are far more common.
SMILES,PTK2B oligo ant,Lung fibro prol,Jurkat viability,cytoskel mod,H69AR inhibit,HUVEC prolif 384
N#CC1=C(N)OC2=C(C(=O)CCC2)C1c1ccncc1 (centres undefined),-0.46,107,0,-16,85,94
CCOC(=O)CCNC(C(=O)OCC)c1ccccc1 (centres undefined),0.45,106,nt,-5,94,108
COc1ccc(CNC(=O)C2CC(c3ccc(OC)cc3)=NO2)cc1 (centres undefined),1.6,90,4,-1,92,75
Oc1ccc(CN2CCN(c3ccccc3)CC2)c2cccnc12,0.07,26*,nt,nt,23*,89
N#Cc1c(C(F)(F)F)cc(-c2ccccc2)nc1SCc1nc(N)nc(N2CCOCC2)n1,-2.5,75,-6,nt,21*,63
Cc1ccc(C(=O)O/N=C(\N)c2nonc2N)cc1,0.67,nt,nt,nt,nt,nt
CC(C)(C)c1cc(NC(=O)c2cc(F)c(F)c(F)c2F)no1,-0.41,50,-8,nt,35*,69
CCOc1ccc(NC(=O)c2cc3c(C)nc4ccccc4c3o2)cc1,nt,71,nt,-5,30*,74
Cc1c(CCO)c(=O)[nH]n1C(=O)c1ccc(F)cc1,1.2,nt,nt,-3,nt,nt
CC(C)c1nnc(NC(=O)CCS(=O)(=O)c2nc(-c3cccs3)cc(C(F)(F)F)n2)s1,-2.2,85,23,11,1.1*,16*
CCCCCC/C(=N\NS(C)(=O)=O)c1ccccc1,-0.12,103,nt,-19,97,95
Cc1ccc(NC(=O)COc2ccccc2CNC(C)(C)CC(C)(C)C)cc1,0.34,35*,nt,11,1.6*,33
CC1=C(C(=O)Nc2ccccc2)C(c2ccc(C)o2)n2c(s/c(=C/c3ccccc3)c2=O)=N1 (centres undefined),0.97,91,nt,14,23*,79
CCOC(=O)c1cnn(-c2sc(C(=O)OCC)c(C)c2C(=O)OCC)c1N,-0.28,101,2,-8,24*,59
COc1ccc(CN(C(=O)CSc2nnc(-c3ccccc3C)o2)c2ccc(F)cc2)cc1,-0.77,102,nt,7,0.4*,128
COc1ccc(OC)c(C(=O)CSc2nnc(-c3ccc(OC)c(OC)c3)o2)c1,nt,30*,8,15,84,67
CN1C(=O)c2oc3ccc(Br)cc3c(=O)c2C1c1ccncc1 (centres undefined),nt,103,4,nt,91,101
CCOC(=O)c1c(C)[nH]c(C)c1C(=O)CSc1nnc(-c2ccco2)n1Cc1ccccc1,-1.1,94,2,nt,77,91
Cc1ccc(-n2c(=O)c3sccc3n(CC(=O)NCc3ccco3)c2=O)cc1,0.81,99,-8,-29,80,99
COc1cccc(C2c3c(-c4cc(Cl)c(C)cc4O)n[nH]c3C(=O)N2Cc2cccnc2)c1 (centres undefined),-3.7*,99,nt,1,58,103
CCOC(=O)CSc1nc2ccc(C)cc2cc1C#N,0.1,106,nt,-12,82,106
Cc1noc(C)c1S(=O)(=O)N(C)CC(=O)Nc1ccc(F)cc1,-0.39,109,nt,nt,109,99
CCN(CC)CCCN(C(=O)c1cccs1)c1nc(-c2ccc(OC)cc2)cs1,1.1,69,-1,-11,29*,15*
CCSC1(SCC)N=C(N)C2(C#N)C(c3ccc(F)cc3)C12C#N (centres undefined),0.87,3.8*,nt,3,0.8*,9.6*
Cc1ccc(S(=O)(=O)N2CCN(CC(=O)NC(=O)NCc3ccccc3)CC2)cc1C,-0.04,nt,nt,0,nt,nt
SMILES,PTK2B oligo ant,Lung fibro prol,Jurkat viability,cytoskel mod,H69AR inhibit,HUVEC prolif 384
CCn1c2ccc(OC)cc2c2nc3ccccc3nc21,nt,87,nt,-4,44,77
CCCCNC(=S)NNC(=O)c1nn(C)cc1Cl,-0.72,103,nt,14,95,95
COC(=O)c1[nH]c2ccccc2c1NC(=O)CN1CCN(C(=O)c2ccco2)CC1,-0.01,95,0,-3,18*,95
O=C(Oc1nsnc1N1CCOCC1)N(c1ccccc1)c1ccccc1,-0.93,nt,-3,-1,84,93
Cc1ccsc1C1C=C(c2cccc(Br)c2)Nc2ncnn21 (centres undefined),-2.3,100,1,21,51,75
Cc1ccc(C)c(OCC(=O)Nc2nonc2NC(=O)COc2cc(C)ccc2C)c1,-0.13,96,-9,-2,19*,56
CC(C)(C)NC(=O)c1cccc(NC(=O)c2ccco2)c1,-0.57,108,nt,8,63,107
